Laboratory results taken from ChEMBL document CHEMBL1121663, “(Acylaryloxy)acetic acid diuretics. 3. 2,3-Dihydro-5-acyl-2-benzofurancarboxylic acids, a new class of uricosuric diuretics” (1981).
Values joined by “and” are separate entries in the source; they are usually repeats but may differ in a detail not shown here. Identical values can stand only once.

What was measured:
Rattus norvegicus [1] = experiment: Natriuretic activity in rats at 81 mg/kg of dosage; mequiv of Na; assay type: functional
In short: (§1)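 Rats housed three per metabolism cage received placebo vehicle or compound as a suspension in a final volume of 5.0 mL orally, with placebo groups run concurrently. Urine was collected over 0–5 h and analysed for Na+, K+ and Cl− by standard methods. Values are mequiv per cage, given as geometric means of three cages per dose level.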

Canis familiaris [2] = experiment: Diuretic activity in dogs following 5 mg/kg oral administration.
Canis familiaris [3] = experiment: Compound was tested for diuretic activity in dogs at 5 mg/kg dose after intravenous administration measured as microequivalent of K+/minute; 6/35 (Control/Drug treated); assay type: functional, Canis lupus familiaris, Urine
In short: (§2)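 Intravenous dog clearance study. A priming iv injection of 1.5 mL/kg isoosmotic pH 7.4 phosphate buffer (20 mg PO4/kg) was given first. This was followed by infusion of 3 mL/min pH 7.4 buffer containing 4% mannitol (6.9 mg PO4/min) throughout the experiment. Urinary Na+, K+ and Cl- were measured by standard methods. Each value is the mean of the two highest consecutive 15-min collections.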

Canis familiaris [4] = experiment: Compound was tested for diuretic activity in dogs at 5 mg/kg dose after oral administration measured as microequivalent of K+/minute; assay type: functional, Canis lupus familiaris, Urine
In short: (§3)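 Oral dog test: water loading (250 mL po, then 500 mL 1 h later). One hour later bladders were emptied by catheter and compound or placebo given in gelatin capsules. Dogs were kept in metabolism cages. Voided urine plus catheterized bladder urine was pooled at 5 h, and Na+, K+ and Cl- were measured by standard methods. Geometric means are reported.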

Rattus norvegicus [5] = experiment: Natriuretic activity in rats at 9 mg/kg of dosage; mequiv of Na; assay type: functional; in short: as §1
Canis familiaris [6] = experiment: Compound was tested for diuretic activity in dogs at 5 mg/kg dose after oral administration measured as microequivalent of Na+/minute; assay type: functional, Canis lupus familiaris, Urine; in short: as §3
[7] = Compound was tested for natriuretic activity in chimpanzee at 5 mg/kg dose activity is measured as ratio of clearance of urate / […]; Curate/Cinulin; assay type: functional
In short: (§4)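 Inulin iv gave GFR; urate and inulin clearances and Na+, K+, Cl- excretion were measured by AutoAnalyzer. Controls were three 20-min periods; compound was given orally in aqueous solution via nasal catheter. Response was the mean of eight 15-20 min periods, reported as treatment minus control from single experiments.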

Canis familiaris [8] = experiment: Compound was tested for diuretic activity in dogs at 5 mg/kg dose after intravenous administration measured as microequivalent of Na+/minute; 11/118 (Control/Drug treated); assay type: functional, Canis lupus familiaris, Urine
Pan troglodytes [9] = experiment: Compound was tested for natriuretic activity in chimpanzee at 5 mg/kg dose activity is measured as microequivalent of Na+/minute; muequiv of Na+/min; assay type: functional; in short: as §4
Rattus norvegicus [10] = experiment: Natriuretic activity in rats at 27 mg/kg of dosage; mequiv of Na; assay type: functional; in short: as §1
Canis familiaris [11] = experiment: Compound was tested for diuretic activity in dogs at 5 mg/kg dose after oral administration measured as microequivalent of Cl-/minute; assay type: functional, Canis lupus familiaris, Urine; in short: as §3
Rattus norvegicus [12] = experiment: Natriuretic activity in rats at 3 mg/kg of dosage; mequiv of Na; assay type: functional; in short: as §1
Canis familiaris [13] = experiment: Compound was tested for diuretic activity in dogs at 5 mg/kg dose after intravenous administration measured as microequivalent of Cl-/minute; 43/54 (Control/Drug treated); assay type: functional, Canis lupus familiaris, Urine; in short: as §2
Canis familiaris [14] = experiment: Compound was tested for diuretic activity in dogs at 5 mg/kg dose after intravenous administration, activity is expressed as urine volume; 1/6; assay type: functional, Canis lupus familiaris
Canis familiaris [15] = experiment: Compound was tested for diuretic activity in dogs at 5 mg/kg dose after intravenous administration measured as microequivalent of Na+/minute; 4/193 (Control/Drug treated); assay type: functional, Canis lupus familiaris, Urine
Canis familiaris [16] = experiment: Compound was tested for diuretic activity in dogs at 5 mg/kg dose after intravenous administration measured as microequivalent of K+/minute (Control/Drug treated); assay type: functional, Canis lupus familiaris, Urine; details: in the assay text read “oral” for “intravenous”
Canis familiaris [17] = experiment: Compound was tested for diuretic activity in dogs at 5 mg/kg dose after oral administration measured as microequivalent of Na+/minute
Canis familiaris [18] = experiment: Compound was tested for diuretic activity in dogs at 5 mg/kg dose after intravenous administration measured as microequivalent of Cl-/minute (Control/Drug treated); assay type: functional, Canis lupus familiaris, Urine; details: in the assay text read “oral” for “intravenous”
Canis familiaris [19] = experiment: Compound was tested for diuretic activity in dogs at 5 mg/kg dose after intravenous administration measured as microequivalent of K+/minute; 4/19 (Control/Drug treated); assay type: functional, Canis lupus familiaris, Urine; in short: as §2
Canis familiaris [20] = experiment: Compound was tested for diuretic activity in dogs at 5 mg/kg dose after intravenous administration measured as microequivalent of Na+/minute; 22/144 (Control/Drug treated); assay type: functional, Canis lupus familiaris, Urine
Canis familiaris [21] = experiment: Compound was tested for diuretic activity in dogs at 5 mg/kg dose after intravenous administration measured as microequivalent of Cl-/minute; 9/132 (Control/Drug treated); assay type: functional, Canis lupus familiaris, Urine; in short: as §2
[22] = Activity is measured as ratio of clearance of urate / […] at 1.0 mg/kg dose; Curate/Cinulin; assay type: functional
In short: (§5)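 Inulin iv gave GFR, and urate clearance was measured by AutoAnalyzer. Controls came from three 20-min periods. Aqueous compound was given orally by nasal catheter, and the response was averaged over eight 15-20 min periods. Values are treatment minus control from single experiments.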

Pan troglodytes [23] = species on record: Pan troglodytes; experiment: Compound was tested for natriuretic activity in chimpanzee measured as microequivalent of Na+/minute at […]; mequiv of Na; assay type: functional; in short: as §4
[24] = Activity is measured as ratio of clearance of urate / […] at 10 mg/kg; Curate/Cinulin; assay type: functional; in short: as §5
Pan troglodytes [25] = experiment: Compound was tested for natriuretic activity in chimpanzee measured as microequivalent of Na+/minute at 0.0312 mg/kg; mequiv of Na; assay type: functional; in short: as §4
[26] = Activity is measured as ratio of clearance of urate / […] at 0.0312 mg/kg; Curate/Cinulin; assay type: functional; in short: as §5
Pan troglodytes [27] = experiment: Compound was tested for natriuretic activity in chimpanzee measured as microequivalent of Na+/minute at 1 mg/kg; mequiv of Na; assay type: functional; in short: as §4
Pan troglodytes [28] = experiment: Compound was tested for natriuretic activity in chimpanzee measured as microequivalent of Na+/minute at 1.0 mg/kg dose; mequiv of Na; assay type: functional; in short: as §4
[29] = Activity is measured as ratio of clearance of urate / […] at 0 mg/kg; Curate/Cinulin; assay type: functional; in short: as §5
Pan troglodytes [30] = experiment: Compound was tested for natriuretic activity in chimpanzee measured as microequivalent of Na+/minute at 10 mg/kg; mequiv of Na; assay type: functional; in short: as §4
Pan troglodytes [31] = experiment: Compound was tested for natriuretic activity in chimpanzee measured as microequivalent of Na+/minute at 0 mg/kg; mequiv of Na; assay type: functional; in short: as §4
Canis familiaris [32] = experiment: Compound was tested for diuretic activity in dogs at 5 mg/kg dose after intravenous administration, activity is expressed as urine volume

SMILES	Oral activity (Rattus norvegicus [1])	Urine volume (Canis familiaris [2])	Oral activity (Canis familiaris [4])	Oral activity (Rattus norvegicus [5])	Oral activity (Canis familiaris [6])	Ratio [7]	Oral activity (Pan troglodytes [9])	Oral activity (Rattus norvegicus [10])	Oral activity (Canis familiaris [11])	Oral activity (Rattus norvegicus [12])	other results
O=C(c1cccs1)c1cc2c(c(Cl)c1Cl)O[C@@H](C(=O)O)C2 [listing 1 of 2 here]	29	233 mL	2.5	38	4.8	0.454	95	41	4.3	48	K+ excretion (Canis familiaris [3]): 35 µequiv/min; Na+ excretion (Canis familiaris [8]): 118 µequiv/min; Cl- excretion (Canis familiaris [13]): 54 µequiv/min
O=C(c1cccs1)c1cc2c(c(Cl)c1Cl)OC(c1nnn[nH]1)C2 (stereo unspecified)	29	–	–	16	–	–	–	16	–	13	–
O=C(c1ccc2c(c1)CC(C(=O)O)O2)c1cccs1 (stereo unspecified)	22	–	–	4	–	–	–	7	–	6	Urine volume (Canis familiaris [14]): 1 mL/min; Na+ excretion (Canis familiaris [15]): 193 µequiv/min
NC(=O)C1Cc2cc(C(=O)c3cccs3)c(Cl)c(Cl)c2O1 (stereo unspecified)	25	229 mL	1.7	9	2.1	–	–	11	3	7	Oral activity (Canis familiaris [16]): 1.7; Oral activity (Canis familiaris [17]): 2.1; Oral activity (Canis familiaris [18]): 3
N#CC1Cc2cc(C(=O)c3cccs3)c(Cl)c(Cl)c2O1 (stereo unspecified)	8	190 mL	–	9	–	–	–	10	–	6	Oral activity (Canis familiaris [16]): 1.1; Oral activity (Canis familiaris [17]): 1; Oral activity (Canis familiaris [18]): 2.2
O=C(c1ccccc1)c1cc2c(c(Cl)c1Cl)OC(C(=O)O)C2 (stereo unspecified)	119	–	–	85	–	–	–	117	–	59	K+ excretion (Canis familiaris [19]): 19 µequiv/min
O=C(O)COc1ccc(C(=O)c2cccs2)c(Cl)c1Cl	56	395 mL	1.8	15	3.3	0.437	318	43	5.4	7	Na+ excretion (Canis familiaris [20]): 144 µequiv/min; Cl- excretion (Canis familiaris [21]): 132 µequiv/min
O=C(c1cccs1)c1cc2c(c(Cl)c1Cl)O[C@@H](C(=O)O)C2 [listing 2 of 2 here]	–	–	–	–	–	–	–	–	–	–	Ratio [22]: -0.019; Oral activity (Pan troglodytes [23]): 492; Ratio [24]: 0.376 and 0.358; Oral activity (Pan troglodytes [25]): 256; Ratio [26]: 0.01; Oral activity (Pan troglodytes [27]): 711 and 637; Oral activity (Pan troglodytes [28]): 540; Ratio [29]: 0.013; Oral activity (Pan troglodytes [30]): 622 and 482; Oral activity (Pan troglodytes [31]): 26
NS(=O)(=O)c1cc(C(=O)O)c(NCc2ccco2)cc1Cl [FUROSEMIDE]	234	–	–	7	–	-0.02	1035	125	–	6	Urine volume (Canis familiaris [32]): 700 mL
